# Test results published in ChEMBL document CHEMBL1135395, “Design and synthesis of potent nonpeptidic farnesyltransferase inhibitors based on a terphenyl scaffold” (J Med Chem, 2002).
# Tests used:
# [1] = target: Protein farnesyltransferase (Homo sapiens, UniProt P49354+P49356); experiment: Inhibition of farnesyltransferase from human Burkitt lymphoma (Daudi) cells
# In short: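 Partially purified enzyme from Daudi cells was incubated with [3H]FPP and recombinant H-Ras-CVLS at a range of inhibitor concentrations for 30 min at 37 °C. IC50 was determined.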
# [2] = target: Geranylgeranyl transferase type I (Homo sapiens, UniProt P49354+P53609); experiment: Inhibition of partially purified Geranylgeranyl transferase type I (GGTase-I) from human Burkitt lymphoma (Daudi) cells
# In short: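 Partially purified enzyme from Daudi cells was incubated with [3H]GGPP and recombinant H-Ras-CVLL at a range of inhibitor concentrations for 30 min at 37 °C. The reaction was stopped and filtered on glass fiber filters to separate free from Ras-bound label.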
IC50 [1] [µM],IC50 [2] [µM],Structure (SMILES)
> 10,> 10,O=C(O)c1cccc(-c2ccc(NCc3ccc(S)cc3)cc2-c2ccccc2)c1
0.77,> 100,Cc1cccc(-c2ccc(NC[C@@H](N)CS)cc2)c1
0.38,6.9,COC(=O)c1cccc(-c2ccc(NCc3cncn3Cc3ccc(C#N)cc3)cc2-c2ccccc2)c1
> 10,> 10,COC(=O)c1cccc(-c2ccc(NCc3cccc(S)c3)cc2-c2ccccc2)c1
> 10,> 10,COC(=O)c1cccc(-c2ccc(NCc3ccccc3S)cc2-c2ccccc2)c1
0.31,5.9,COC(=O)c1cccc(-c2ccc(NCc3cncn3Cc3ccc([N+](=O)[O-])cc3)cc2-c2ccccc2)c1
> 10,> 10,O=C(O)c1cccc(-c2ccc(NCc3cccc(S)c3)cc2-c2ccccc2)c1
,7,Nc1ccc(Cn2cncc2CNc2ccc(-c3cccc(C(=O)O)c3)c(-c3ccccc3)c2)cc1
0.037,35,COc1cc(NC[C@@H](N)CS)ccc1-c1cccc(C(=O)O)c1
5.6,> 10,COC(=O)c1cccc(-c2ccc(NCc3cncn3Cc3ccc(N)cc3)cc2-c2ccccc2)c1
0.15,90,N[C@@H](CS)CNc1ccc(-c2cccc(C(=O)O)c2)cc1
0.93,100,COC(=O)c1cccc(-c2ccc(NC[C@@H](N)CS)cc2)c1
> 10,> 10,COC(=O)c1cccc(-c2ccc(NCc3ccc(S)cc3)cc2-c2ccccc2)c1
0.15,,CSCC[C@H](NC(=O)c1ccc(NC[C@@H](N)CS)cc1)C(=O)O
3.8,> 10,O=C(CCS)Nc1ccc(-c2cccc(C(=O)O)c2)c(-c2ccccc2)c1
> 10,> 10,O=C(O)c1cccc(-c2ccc(NC(=O)c3cccc(S)c3)cc2-c2ccccc2)c1
0.43,4.4,N#Cc1ccc(Cn2cncc2CNc2ccc(-c3cccc(C(=O)O)c3)c(-c3ccccc3)c2)cc1
0.45,3.9,O=C(O)c1cccc(-c2ccc(NCc3cncn3Cc3ccc([N+](=O)[O-])cc3)cc2-c2ccccc2)c1
0.02,0.64,N[C@@H](CS)CNc1ccc(-c2cccc(C(=O)O)c2)c(-c2ccccc2)c1
> 10,> 10,COC(=O)c1cccc(-c2ccc(NC(=O)c3cccc(S)c3)cc2-c2ccccc2)c1
1.2,> 100,N[C@@H](CS)CNc1ccc(-c2ccccc2)cc1
0.03,4.4,N[C@@H](CS)CNc1ccc(-c2cccc(C3N=NN=N3)c2)cc1
> 10,> 10,COC(=O)c1cccc(-c2ccc(NC(=O)CCS)cc2-c2ccccc2)c1
2.3,5,O=C(O)c1cccc(-c2ccc(NCc3cnc[nH]3)cc2-c2ccccc2)c1
> 10,> 10,COC(=O)c1cccc(-c2ccc(NCc3c[nH]cn3)cc2-c2ccccc2)c1
0.041,2.4,CCCOc1cc(NC[C@@H](N)CS)ccc1-c1cccc(C(=O)O)c1
